This note sets out measurements from ChEMBL document CHEMBL2440017, “Discovery of a potent, selective, and orally bioavailable histamine H3 receptor antagonist SAR110068 for the treatment of sleep-wake disorders” (Bioorg Med Chem Lett, 2013).

The source made the active and inactive calls. The rule behind the calls is not given here.

In general, Ki refers to the equilibrium dissociation constant of an inhibitor or competing ligand from its target.

Histamine receptor H3, sequence (Q865E1 whole entry): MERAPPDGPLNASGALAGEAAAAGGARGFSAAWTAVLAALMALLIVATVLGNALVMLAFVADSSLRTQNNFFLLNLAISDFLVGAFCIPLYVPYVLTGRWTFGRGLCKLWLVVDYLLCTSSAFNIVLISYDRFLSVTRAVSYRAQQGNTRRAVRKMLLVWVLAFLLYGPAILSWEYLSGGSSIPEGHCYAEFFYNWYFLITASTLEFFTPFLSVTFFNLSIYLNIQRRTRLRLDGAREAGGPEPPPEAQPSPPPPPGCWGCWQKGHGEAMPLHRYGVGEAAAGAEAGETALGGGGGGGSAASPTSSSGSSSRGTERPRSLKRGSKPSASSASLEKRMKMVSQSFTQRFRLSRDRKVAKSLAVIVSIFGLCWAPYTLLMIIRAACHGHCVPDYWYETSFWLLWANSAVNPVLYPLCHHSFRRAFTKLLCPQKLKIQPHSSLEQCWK

The subject of the first assay is Rattus norvegicus. The experiment in a line: Awakening activity in rat assessed as decrease of theta rhythm at 10 mg/kg, po after 3 to 4 hrs. The format is functional, organism-based. Also on record: dose 10 mg/kg.
For the molecule `C[C@@H]1CCCN1CCc1cc2cc(-c3ccc(C#N)cc3)ccc2o1`, the outcome was Active.

The subject of a further assay is Rattus norvegicus. Briefly: Awakening activity in rat assessed as increased wakefulness at 10 mg/kg, po after 3 to 4 hrs. The format is functional, organism-based. Further details: dose 10 mg/kg. The method in brief: (§1)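 Rats given compound orally at 3 or 10 mg/kg, or reference drugs i.p. or p.o. at 10 mg/kg. EEG recorded during the light phase and scored as wakefulness, slow wave sleep and REM sleep. Time-course analysis of the effects.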
In the case of `C[C@@H]1CCCN1CCc1cc2cc(-c3ccc(C#N)cc3)ccc2o1`, the result was Active.

A further assay has as its system Rattus norvegicus. The experiment in a line: Awakening activity in rat assessed as increased wakefulness at 10 mg/kg, po after 1 hr. The format is functional, organism-based. Further details: dose 10 mg/kg. The method in brief: as §1
With `CNC(=O)c1ccc(Oc2ccc3c(c2)CCN(C2CCC2)CC3)nc1`, the result was Active.

In another assay the test system is Rattus norvegicus. Briefly: Awakening activity in rat assessed as increased wakefulness at 10 mg/kg, ip after 3 hrs. Also on record: dose 10 mg/kg. The format is functional, organism-based. The method in brief:
as §1
In the case of `O=C(c1ccc(OCCCc2c[nH]cn2)cc1)C1CC1`, the outcome was Active.

For the next assay, the system named is Rattus norvegicus. Briefly: Awakening activity in rat assessed as decrease in slow wave and REM sleep at 10 mg/kg, po. The format is functional, organism-based. Also on record: dose 10 mg/kg.
For the molecule `S=C(NC1CCCCC1)N1CCC(c2cnc[nH]2)CC1`, the outcome was Active.

A further assay has as its system Rattus norvegicus. Briefly: Awakening activity in rat assessed as increased wakefulness at 10 mg/kg, po. Further details: dose 10 mg/kg. The format is functional, organism-based.
For `S=C(NC1CCCCC1)N1CCC(c2cnc[nH]2)CC1`, the result was Active.

In another assay the target is Histamine receptor H3 (Macaca mulatta, UniProt Q865E1). The experiment in a line: Displacement of [3H]N-alpha-methylhistamine from rhesus monkey histamine H3 receptor expressed in CHO cells. The format is cell-based. The method in brief:
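Membranes from CHO cells stably expressing rhesus monkey H3 receptor. Competition binding against [3H]N-α-methylhistamine; Ki values are means of three or more determinations.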
Molecule `Cc1cc(N2CC[C@H](N3CCC[C@@H]3C)C2)ccc1NC(=O)C1CCCCC1` showed a Ki of 0.39 nM. For the molecule `CC(=O)N1CCCC1C(=O)Nc1ccc(N2CCC(N3CCCC3C)C2)cc1` (mixture of isomers), the Ki stood at 14.1 nM. `CC(=O)N1CCCC1C(=O)Nc1ccc(N2CCC(N3CCCC3C)C2)c(C)c1` (mixture of isomers) had a Ki of 44.9 nM. Molecule `CC1CCCN1C1CCN(c2ccc(NC(=O)C3CC4CCC3C4)cc2)C1` (configuration not stated) yielded an inhibition constant Ki of 15.7 nM. The molecule `Cc1cc(N2CC[C@H](N3CCC[C@@H]3C)C2)ccc1NC(=O)C1CCCO1` (some centres not stated) gave a Ki of 7.33 nM.

`Cc1cc(N2CCC(N3CCCC3C)C2)ccc1NC(=O)C1CCCO1` (mixture of isomers): the Ki came out at 7.34 nM. The molecule `Cc1cc(N2CC[C@H](N3CCC[C@@H]3C)C2)ccc1NC(=O)C1C(C)(C)C1(C)C` gave a Ki of 0.55 nM. The same measure, in the same setting: to `Cc1cc(NC(=O)C2CCCO2)ccc1N1CCC(N2CCCC2C)C1` (mixture of isomers) belongs 17 nM. Still for that read-out and setting: under `Cc1cc(N2CCC(N3CCCC3C)C2)ccc1NC(=O)C1CC2CCC1C2` (mixture of isomers) stands 19.9 nM. On to `Cc1cc(N2CC[C@@H](N3CCC[C@@H]3C)C2)ccc1NC(=O)C1CCOCC1` (racemic), for which affinity was put at a Ki of 3.9 nM. Still for that read-out and setting: to `Cc1cc(N2CC[C@H](N3CCC[C@@H]3C)C2)ccc1NC(=O)CC1CCCC1` belongs 0.85 nM.

As for `Cc1cc(N2CCC(N3CCCC3C)C2)ccc1NC(=O)C1CCCCC1` (mixture of isomers), the Ki came to 9 nM.

In turn, `CC(=O)N1CCCC1C(=O)Nc1ccc(N2CCC(N3CCCC3C)C2)cc1C` (mixture of isomers) returned a Ki of 57.7 nM. `CC1CCCN1C1CCN(c2ccc(NC(=O)C3CCCO3)cc2)C1` (mixture of isomers) gave a Ki of 8.7 nM. Molecule `Cc1cc(NC(=O)C2CC3CCC2C3)ccc1N1CCC(N2CCCC2C)C1` (mixture of isomers) had a Ki of 130 nM. The molecule `Cc1cc(N2CC[C@H](N3CCC[C@@H]3C)C2)ccc1NC(=O)C1CC2CCC1C2` (some centres not stated) came in with a Ki of 0.55 nM.
